The results in this text go back to ChEMBL document CHEMBL4196132, “Alkaloids with Immunosuppressive Activity from the Bark of Pausinystalia yohimbe” (J Nat Prod, 2018).

Holding throughout (assay type): functional, cell-based
For one assay, the system named is HepG2. The experiment in a line: Cytotoxicity against human HepG2 cells assessed as reduction in cell viability at 100 uM after 24 hrs by MTT assay. The essentials: (§1)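 Human cancer lines grown in DMEM or RPMI-1640 with 10% FBS plus penicillin–streptomycin, 5% CO2, 37 °C. MTT read-out, viable-cell percentage measured at 490 nm. Doxorubicin hydrochloride as positive control.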
(In general: Tetrazolium assays rely on reduction of a dye to a coloured formazan, in cell work by metabolically active cells.)

Another assay concerns HeLa. The experiment in a line: Cytotoxicity against human HeLa cells assessed as reduction in cell viability at 100 uM after 24 hrs by MTT assay. In a few lines:
as §1

In another assay the test system is MCF7. The experiment in a line: Cytotoxicity against human MCF7 cells assessed as reduction in cell viability at 100 uM after 24 hrs by MTT assay. The essentials: as §1
A further assay concerns HT-29. The assay can be described thus: Cytotoxicity against human HT-29 cells assessed as reduction in cell viability at 100 uM after 24 hrs by MTT assay. The essentials:
as §1

Another assay deals with B-cell line. The experiment in a line: Immunosuppressive activity in C57BL/6 mouse B cells assessed as inhibition of LPS-induced cell proliferation by MTT assay. Conditions: C57BL/6, B-cell. In a few lines: (§2)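 Splenocytes from male C57BL/6 mice (6–8 weeks), red cells lysed, in RPMI 1640 with 10% FBS. 5 × 10^5 cells per well, 5% CO2, 37 °C, 24 h. Stimulated with ConA 5 μg/mL (T cells) or LPS 10 μg/mL (B cells). MTT added for 4 h, pellet dissolved in DMSO, read at 490 nm. CsA and MMF as positive controls.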

For a further assay, the system named is Murine T-cell line. The experiment in a line: Immunosuppressive activity in C57BL/6 mouse T cells assessed as inhibition of ConA-induced cell proliferation by MTT assay. The note with it: C57BL/6, T-cell. In a few lines:
as §2

Activity calls are given as the source filed them. No cut-off for these calls is given here.

On to `CC[C@H]1C[N@@+]2([O-])CCc3c([nH]c4ccccc34)[C@@H]2C[C@@H]1/C(=C\OC)C(=O)OC`, for which the outcome in the assay on HepG2, in the assay with HeLa, in the assay with MCF7 and with HT-29 was inactive.
Take `CC[C@@H]1C[N@+]2([O-])CCc3c([nH]c4ccccc34)[C@@H]2C[C@@H]1/C(=C\OC)C(=O)OC`: the outcome in the assay with HepG2, in the assay on HeLa, with MCF7 and in the assay on HT-29 was inactive.
`CC[C@@H]1CN2CC[C@@]3(C(=O)Nc4ccccc43)[C@@H]2C[C@@H]1/C(=C\OC)C(=O)OC`: the outcome in the assay with HepG2, with HeLa, in the assay with MCF7 and in the assay on HT-29 was inactive.
Consider `CC[C@@H]1CN2CC[C@]3(C(=O)Nc4ccccc43)[C@@H]2C[C@@H]1/C(=C\OC)C(=O)OC`, for which the outcome in the assay on HepG2, with HeLa, in the assay on MCF7 and with HT-29 was inactive.
Broadly, the IC50 is the concentration needed to halve the response being measured. For `C=C[C@H]1CN2CCc3c([nH]c4ccccc34)[C@@H]2C[C@@H]1/C(=C\OC)C(=O)OC`, the result in the assay on HepG2, with HeLa, in the assay on MCF7 and in the assay on HT-29 was inactive. The half-maximal inhibitory concentration (IC50) was 13.5 µM with B-cell line and 16.8 µM in the assay on Murine T-cell line.
`C=C[C@@H]1CN2CC[C@@]3(C(=O)Nc4ccccc43)[C@@H]2C[C@@H]1/C(=C\OC)C(=O)OC`: the outcome in the assay on HepG2, with HeLa, in the assay on MCF7 and with HT-29 was inactive.
In the case of `C=C[C@H]1C[N@+]2([O-])CCc3c([nH]c4ccccc34)[C@@H]2C[C@@H]1/C(=C\OC)C(=O)OC`, the outcome in the assay on HepG2, in the assay with HeLa, in the assay on MCF7 and in the assay on HT-29 was inactive.
Consider `CC[C@@H]1CN2CCc3c([nH]c4ccccc34)[C@@H]2C[C@@H]1/C(=C\OC)C(=O)OC`, for which the outcome with HepG2, with HeLa, with MCF7 and with HT-29 was inactive.
As to `C=C[C@H]1CN2CC[C@]3(C(=O)Nc4ccccc43)[C@@H]2C[C@@H]1/C(=C\OC)C(=O)OC`, the result in the assay on HepG2, in the assay on HeLa, in the assay on MCF7 and in the assay on HT-29 was inactive.
Turning to `CC[C@H]1CN2CCc3c([nH]c4ccccc34)[C@@H]2C[C@@H]1/C(=C\OC)C(=O)OC` (stereo in doubt; 14), the outcome in the assay on HepG2, in the assay with HeLa, in the assay on MCF7 and with HT-29 was inactive.
Turning to `CC[C@@H]1CN2CCc3c([nH]c4ccccc34)C2=C2OC(=O)C(C(=O)OC)=C21`, the outcome in the assay with HepG2, with HeLa, with MCF7 and in the assay with HT-29 was inactive.
With `CC[C@H]1CN2CCc3c([nH]c4ccccc34)[C@@H]2C[C@@H]1/C(=C\OC)C(=O)OC` (stereo in doubt; 13), the outcome in the assay with HepG2, in the assay with HeLa, in the assay on MCF7 and in the assay on HT-29 was inactive.
Take `CC[C@@H]1CN2C=Cc3c([nH]c4ccccc34)C2=C2OC(=O)C(C=O)=C21`: the outcome in the assay on HepG2, in the assay on HeLa, in the assay on MCF7 and in the assay with HT-29 was inactive.
As to `C=C[C@H]1C[N@@+]2([O-])CCc3c([nH]c4ccccc34)[C@@H]2C[C@@H]1/C(=C\OC)C(=O)OC`, the outcome in the assay on HepG2, in the assay with HeLa, in the assay with MCF7 and in the assay on HT-29 was inactive.
Take `COC(=O)[C@H]1[C@H]2C[C@H]3c4[nH]c5ccccc5c4CCN3C[C@@H]2CC[C@@H]1O` [CORYNANTHEINE]: the outcome in the assay on HepG2, with HeLa, in the assay with MCF7 and in the assay on HT-29 was inactive. Besides, the half-maximal inhibitory concentration (IC50) in the assay on B-cell line is 40.5 µM; in the assay on Murine T-cell line, 27.6 µM.
On to `CC[C@@H]1C[N@@+]2([O-])CCc3c([nH]c4ccccc34)[C@@H]2C[C@@H]1/C(=C\OC)C(=O)OC`, for which the outcome in the assay with HepG2, in the assay with HeLa, in the assay on MCF7 and in the assay with HT-29 was inactive.
